Results from article PMC4001804 (Journal of pharmaceutical sciences, 2014).
Read-outs that look alike come from different tables or passages of the source.

Tests used:
[1] = set-up: species or system female Sprague-Dawley rats; settings: female, Sprague-Dawley, rat, in vivo
[2] = 10 μg/kg (2.4 nmoles/kg) iv bolus dose; ref 10 (Jones et al.); cited from earlier work
[3] = Single-dose subcutaneous serum pharmacokinetics, analysis of individual animals; type: in vivo, female Sprague-Dawley rats
Method in brief: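 Three-month-old female rats (200–240 g), acclimated two weeks, n = 4, got one subcutaneous dose. Tail-vein blood was drawn at 0, 2, 5, 10, 20, 30, 60, 180 and 360 min, clotted at ambient temperature, spun 14,000 rpm 10 min refrigerated, and serum stored at −80°C. Immunoreactive hPTH(1-34) was measured by ELISA. Parameters came from individual animals; half-life was reported as geometric mean.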

clearance [1]: 83 mL/min/kg
bioavailability ([1]; sc): 47%
half-life ([3]; female, Sprague-Dawley, rat, serum, sc, 19.4 nmoles/kg): 59 min
Time by which serum concentrations returned to background levels ([3]; single sc dose 19.4 nmoles/kg): ≤ 6 h
Compound: CC[C@H](C)[C@H](NC(=O)[C@H](CCC(=O)O)NC(=O)[C@H](CO)NC(=O)[C@@H](NC(=O)[C@@H](N)CO)C(C)C)C(=O)N[C@@H](CCC(N)=O)C(=O)N[C@@H](CC(C)C)C(=O)N[C@@H](CCSC)C(=O)N[C@@H](Cc1cnc[nH]1)C(=O)N[C@@H](CC(N)=O)C(=O)N[C@@H](CC(C)C)C(=O)NCC(=O)N[C@@H](CCCCN)C(=O)N[C@@H](Cc1cnc[nH]1)C(=O)N[C@@H](CC(C)C)C(=O)N[C@@H](CC(N)=O)C(=O)N[C@@H](CO)C(=O)N[C@@H](CCSC)C(=O)N[C@@H](CCC(=O)O)C(=O)N[C@@H](CCCN=C(N)N)C(=O)N[C@H](C(=O)N[C@@H](CCC(=O)O)C(=O)N[C@@H](Cc1c[nH]c2ccccc12)C(=O)N[C@@H](CC(C)C)C(=O)N[C@@H](CCCN=C(N)N)C(=O)N[C@@H](CCCCN)C(=O)N[C@@H](CCCCN)C(=O)N[C@@H](CC(C)C)C(=O)N[C@@H](CCC(N)=O)C(=O)N[C@@H](CC(=O)O)C(=O)N[C@H](C(=O)N[C@@H](Cc1cnc[nH]1)C(=O)N[C@@H](CC(N)=O)C(=O)N[C@@H](Cc1ccccc1)C(=O)O)C(C)C)C(C)C [PTH(1-34), teriparatide]
clearance [2]: 98 mL/min/kg
